Bioassay records: PubChem BioAssay, several laboratories
The list is not random: actives were taken first. Their share in the collection is about 1.9%.
ASAP1 inh – inhibitors of human ASAP1 ArfGAP activity. Q9ULH1. ASAP1-stimulated ARF1 GTP hydrolysis, GDP FP detection. inhibition, % at 16.5 µM. 360,000 compounds, 0.19% hits; in the data active means inhibition above about 25%
Target sequence (Q9ULH1 325-724 limits assumed): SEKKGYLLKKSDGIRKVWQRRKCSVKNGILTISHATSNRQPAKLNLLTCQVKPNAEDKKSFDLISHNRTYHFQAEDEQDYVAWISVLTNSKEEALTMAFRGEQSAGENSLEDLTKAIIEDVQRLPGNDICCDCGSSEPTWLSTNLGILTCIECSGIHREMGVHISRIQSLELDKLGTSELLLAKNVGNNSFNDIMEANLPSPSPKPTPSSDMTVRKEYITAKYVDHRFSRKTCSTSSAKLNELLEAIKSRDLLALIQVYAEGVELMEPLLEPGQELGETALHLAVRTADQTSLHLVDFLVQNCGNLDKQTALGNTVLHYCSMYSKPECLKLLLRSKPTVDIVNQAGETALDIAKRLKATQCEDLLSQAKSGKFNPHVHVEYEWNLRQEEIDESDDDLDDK
FGF22 binding – shifts melting point of recombinant human FGF22. Q9HCT0. recombinant FGF22 thermal shift, SYPRO orange fluorescence; percent of sucrose octasulfate shift, DMSO zero. activity (Tm shift, normalised), % at 9.99 µM. 340,000 compounds, 1.5% hits. AID 651658;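 active means mean Tm shift, scaled 0 neutral to 100 positive control, at about 1.3% or above, every replicate too, limit read from the data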
Rtt109 Vps75 – C. albicans Rtt109 histone acetyltransferase inhibition; inhibition, % at 34.9 µM; 330,000 compounds, 0.16% hits; Q5AAJ8; purified Rtt109/Vps75, ThioGlo CoA-SH fluorescence, 4 h;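 active means inhibition of at least 50% in every replicate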
ARFGAP1 inhibitor – inhibitors of rat ARFGAP1; inhibition, % at 16.5 µM; 360,000 compounds, 0.26% hits; Arfgap1-stimulated ARF1 GTP hydrolysis, GDP FP detection; AID 651572;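 active means inhibition above a per-plate limit, mean inhibition of low control wells plus 3 SD, cut at about 25% in these data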
Target sequence (Q62848 1-136 limits assumed): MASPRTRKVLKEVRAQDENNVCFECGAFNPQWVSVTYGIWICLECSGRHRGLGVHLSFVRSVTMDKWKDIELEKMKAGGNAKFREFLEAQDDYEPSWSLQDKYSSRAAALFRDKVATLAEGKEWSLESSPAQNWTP
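system = rat Arfgap1 catalytic domain, aa 1-136 | technique = FP, GDP Alexa 633 tracer displaced from anti-GDP antibody, 620/688 nm | compound = one concentration, 16.5 µM, DMSO 1.26% | medium = HEPES-based buffer, pH 7.5 | timing = compound-enzyme preincubation 20 min, reaction 120 min, detection 60 min, 25 °C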
Efflux pump inh – inhibitors of Candida antifungal efflux pumps expressed in yeast | S. cerevisiae Candida pump triplex, Nile Red efflux | inhibition, % at 10 µM | 330,000 compounds, 0.44% hits | AID 485275;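 active means plate passing quality check with inhibition over a set limit, or well fluorescence over plate mean plus 4 SD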;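 further: Nile Red retained in pooled yeast measured as flow cytometry median fluorescence; higher means more Nile Red kept so more efflux inhibition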
Hits are given with their value; n = inactive; x = no result shown; ! = not active in a repeat.

SMILES	ASAP1 inh	FGF22 binding	Rtt109 Vps75	ARFGAP1 inhibitor	Efflux pump inh
O=C(CSc1nnc(-c2ccccc2O)n1-c1ccccc1)Nc1cccc(C(=O)O)c1	n	43	n	n	n
CCSc1nc(N)nc2c1ncn2C1OC(CO)C(O)C1O (configuration not stated)	n	n	n	n	x
O=C1CC(/C=C/c2ccc(Cl)cc2)=Nc2ccccc2N1	n	n	n	n	n
CC(CCc1ccccc1)N(C)CC(O)c1cccc([N+](=O)[O-])c1 (configuration not stated)	n	n	n	n	n
CCCCOc1ccc(C(=O)N/C(=C/c2cccc([N+](=O)[O-])c2)C(=O)O)cc1	n	51.8	x	n	n
COc1ccc(S(=O)(=O)N2CCOC2CNC(=O)C(=O)NCc2cccnc2)cc1OC (configuration not stated)	n	n	n	n	n
CN(CC(=O)Nc1ccccc1C(F)(F)F)C(=O)COc1ncnc2sccc12	n	n	n	n	n
COC(=O)Cc1cc(=O)[nH]c(/N=C(\N)Nc2ccc(C)cc2)n1	n	n	n	n	n
CN1c2ccc(-c3ccc(C#N)cc3)cc2[C@@H]2[C@@H](CCN2C(=O)CC2CC2)[C@@H]1CO	x	n	x	x	x
O=C1/C(=C/c2ccccn2)SC(=S)N1CCc1ccccc1	n	1.6	n	n	n
CCc1cccc(N=c2c([N+](=O)[O-])nn(-c3ccc(Cl)cc3)n2O)c1	n	n	n	n	n
CC(C)CN(CC(C)C)C(=O)c1cccc(S(=O)(=O)N2CCc3ccccc32)c1	n	44	n	n	n
CN1/C(=C/c2cccc[n+]2C)Sc2ccccc21	n	n	n	n	n
CCOCCCNC(=S)NCCCNc1nc2ccc(C)cc2cc1C#N	n	n	x	n	n
C=C(C)C(=O)N1CC2(CC(c3cccc(NC(=O)c4ccccc4)c3)=NO2)C[C@@H]1C(N)=O (some centres not stated)	n	44	n	n	n
Cc1[nH]c(=O)nc(NN=Cc2ccc(Cl)cc2)c1C(=O)Nc1ccc(Cl)cc1	n	43.4	n	n	x
CC1CCN(S(=O)(=O)c2ccc3c(c2)CC(C)N3C(=O)C2CCC2)CC1 (configuration not stated)	n	n	n	n	n
Cc1cc(C(=O)NNC(=O)c2nn(C)c(=O)c3ccccc23)c(C)o1	n	n	n	n	n
Cc1c(C(=O)NCc2ccccn2)oc2ccc(S(=O)(=O)N3CCC4(CC3)OCCO4)cc12	n	43	n	n	n
Cc1ccccc1OS(=O)(=O)c1cn(C)c(=O)n(C)c1=O	n	43.3	n	n	n
Nn1c(SCC(=O)Nc2nccs2)nnc1C1CC1	n	2.3	n	n	n
C[C@@H]1CCCCO[C@H](CN(C)Cc2ccc(C(=O)O)cc2)[C@H](C)CN([C@@H](C)CO)C(=O)c2cc(NS(=O)(=O)c3cn(C)cn3)ccc2O1	x	1.3	x	x	x
CC(=O)Nc1cccc(NC(=O)CS(=O)(=O)c2cn(CC(=O)N3CCOCC3)c3ccccc23)c1	n	43	n	n	n
CC(=O)N(C)C[C@H]1Oc2ncc(C#C[C@@H](C)O)cc2C(=O)N([C@@H](C)CO)C[C@@H]1C	x	n	x	x	x
C[C@H](CO)N1C[C@H](C)[C@H](CN(C)C(=O)Nc2ccc(F)cc2)Oc2ccc(NC(=O)Nc3ccc(C(F)(F)F)cc3)cc2CC1=O	x	1.2	x	x	x
SMILES	ASAP1 inh	FGF22 binding	Rtt109 Vps75	ARFGAP1 inhibitor	Efflux pump inh
COc1ccc(C(=O)Nc2cccnc2Sc2ccc(Cl)cc2)cc1	n	29.0	n	n	n
COC(=O)c1cccc(NC(=O)NC2CCCN2S(=O)(=O)c2ccc(Cl)cc2)c1 (configuration not stated)	n	x	n	n	x
COc1ccc2nc(SCC(=O)/C(C#N)=C(\C)N)[nH]c2c1	n	x	n	n	n
CCOCCCNC(=S)NCCNc1nc2ccc(C)cc2cc1C#N	n	44	n	n	n
COCCNC(=O)C1(C)CCN(C(=O)c2ccc(F)c(C)c2)C1 (configuration not stated)	n	n	x	n	x
O=C(O)CCCn1cc(NC(=O)COc2ccc([N+](=O)[O-])cc2)cn1	n	42.9	n	n	n
O=C(Cn1nc(-c2ccccc2)ccc1=O)Nc1ccc(NC(=O)c2ccccn2)cc1	n	44	n	n	n
CNCC(=O)Nc1ccc(Cl)c(C(F)(F)F)c1	n	43	n	n	n
CNc1ccc2nnc(C(F)(F)C(F)(F)C(F)(F)F)n2n1	n	43.1	n	n	n
CCN(CC)C(=S)SCC(=O)Nc1cccc(C(F)(F)F)c1	n	x	n	n	n
O=C(CSc1ccccc1)Nc1ccc(N2CCOCC2)cc1	n	x	n	n	n
O=C1CN(CCN2CC(=O)N(Cc3ccccc3)C(=O)C2)CC(=O)N1Cc1ccccc1	n	44	x	n	x
COc1ccc(F)c(CN2CCCC(CNS(=O)(=O)c3cccc4cccnc34)C2)c1 (configuration not stated)	n	n	n	n	n
O=C(Cc1cccc2ccccc12)Nc1ccc2c(c1)C(=O)NC2=O	n	44	n	n	n
CCOC(=O)c1cc2c(N)c(C(=O)c3cc(C#N)c(SC)nc3C)sc2nc1C	n	x	61.8	n	n
COc1ccccc1N(C(=O)c1snc(C(N)=O)c1N)C(C(=O)NC1CCCCC1)c1cccc(OC)c1OC (configuration not stated)	n	n	53	n	n
O=S(=O)(Nc1nccs1)c1ccc(Nc2nnc(-c3ccccc3)c3ccccc23)cc1	n	x	n	n	n
COc1ccc(C2/C=C\CN(CC(C)C)CC(=O)N2Cc2cccc(F)c2)cc1 (configuration not stated)	n	n	n	n	n
CN(C)CCCN(Cc1cc2cc3c(cc2[nH]c1=O)OCO3)C(=S)Nc1ccccc1	n	43	n	n	n
CCOc1ccc(NC(=O)CN(C)C(=O)C2CC(=O)N(CCc3ccc(OC)c(OC)c3)C2)cc1OCC (configuration not stated)	n	6.3	n	n	x
Cc1ccc(N2C(=O)[C@@H]3[C@H](C2=O)C2c4ccccc4C=CN2[C@@H]3C(=O)c2ccco2)cc1 (some centres not stated)	26.0	x	n	n	x
CC1(C)CC(Cc2ccc(Cl)nc2)N(C(=O)OC(C)(C)C)C1 (configuration not stated)	n	44	x	n	x
COCC(=O)N(CCN(C)C)Cc1cc2cc3c(cc2nc1Cl)OCO3	n	n	n	n	n
COC(=O)CN1C(=S)N(c2ccc(F)cc2)C(=O)C1CC(=O)Nc1ccc(F)cc1 (configuration not stated)	n	n	n	n	n
NNC(=O)C1CCCN1S(=O)(=O)c1ccc(Cl)cc1 (configuration not stated)	n	43	n	n	n
CO/N=C/C(C#N)=C/c1ccc(OC)cc1	n	43.7	n	n	n
COc1ccc2sc(-c3ccc(S(C)(=O)=O)cc3)c(C#CCO)c2c1	n	n	n	n	n
CC(C)Sc1cc(N2CCCC2)nc(-c2ccc(F)cc2)n1	n	x	n	n	n
CCN1/C(=c2/s/c(=C3/C(=O)N(c4ccccc4)N=C3C)n(CC)c2=O)C=Cc2ccccc21	n	n	n	n	n
